Assays:
[1] = target: Human immunodeficiency virus type 1 protease (Human immunodeficiency virus 1) (UniProt Q72874); assay: Concentration required to inhibit 50% of RT production in HIV-1/MN-infected MT-2 cells.; type: functional, cell-based; conditions: MT2
How it was run: (§1)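 HIV-1/MN virus stocks taken from culture supernatant of chronically infected H9/HIV-1/MN cells and used to infect MT-2 cells. Antiviral effect read out as percent reduction of reverse transcriptase activity. ED50 and ED90 are the concentrations giving 50% and 90% inhibition of RT production. Values are averages of at least three determinations.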

[2] = target: Human immunodeficiency virus type 1 protease (Human immunodeficiency virus 1) (UniProt Q72874); assay: concentration of compound required to inhibit 90% of RT production in HIV-1/MN-infected MT-2 cells.; type: functional, cell-based; conditions: MT2; how it was run: as §1
[3] = tested on: Mus musculus; assay: Drug concentration in blood sample was analyzed by reversed phase HPLC 30 min (c30) after oral application of 120 mg/kg in a standardized formulation; type: functional
How it was run: (§2)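 Female Balb/c mice with free access to food and water, dosed by gavage at 120 mg/kg. Compound dissolved in DMSO at 240 mg/mL, then diluted 1:20 with aqueous 20% hydroxypropyl-β-cyclodextrin, giving a suspension. Four mice per time point; heart blood taken at 30 and 90 min. Plasma deproteinated with acetonitrile and quantified by reversed-phase HPLC-UV against a plasma calibration curve.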

[4] = tested on: Mus musculus; assay: Drug concentration in blood sample was analyzed by reversed phase HPLC 30 min (c90) after oral application of 120 mg/kg in a standardized formulation; type: functional; conditions: in the assay text read “90 min” for “30 min”; how it was run: as §2
[5] = tested on: Human immunodeficiency virus 1; assay: Antiviral activity against HIV-1 protease inhibitor-resistant strain(indinavir resistant) of the HI virus(L10R,M46I,L63P,V82T,I84V); type: functional
How it was run: (§3)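 CEM-SS cells were infected with each HIV-1 strain (MOI 0.001-0.005) for 4 h at 37 °C, then washed and plated at 20 000 cells/well with serial 3-fold compound dilutions in triplicate at 37 °C, 5% CO2. Compound was kept at constant final concentration through cell splitting on day 4 and medium replacement on day 7. Supernatant RT activity was assayed on days 4, 7 and 10. Value is the lowest concentration giving total inhibition of replication until day 10, averaged over at least three determinations.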

[6] = tested on: Human immunodeficiency virus 1; assay: Antiviral activity against HIV-1 protease inhibitor-resistant strain(Wild type) of the HI virus; type: functional; how it was run: as §3
[7] = tested on: Human immunodeficiency virus 1; assay: Antiviral activity against HIV-1 protease inhibitor-resistant strain(CGP 61755 resistant) of the HI virusMutant: K45I,A71Tmix,L76F,I84Vmix); type: functional; how it was run: as §3
[8] = tested on: Human immunodeficiency virus 1; assay: Antiviral activity against HIV-1 protease inhibitor-resistant strain(CGP 61755 resistant) of the HI virus(Mutant: V32I,M46I,L63P,I84A); type: functional; how it was run: as §3
[9] = tested on: Human immunodeficiency virus 1; assay: Antiviral activity against HIV-1 protease inhibitor-resistant strain(saquinavir resistant) of the HI virus.(Mutant: G48V,L90M); type: functional; how it was run: as §3
[10] = tested on: Human immunodeficiency virus 1; assay: Antiviral activity against HIV-1 protease inhibitor-resistant strain(indinavir resistant)of the HI virus(L10R,M46I,L63P,V82T,I84V); type: functional; how it was run: as §3
[11] = tested on: Human immunodeficiency virus 1; assay: Antiviral activity against HIV-1 protease inhibitor-resistant strain(CGP 61755 resistant)of the HI virusMutant: K45I,A71Tmix,L76F,I84Vmix); type: functional; how it was run: as §3
[12] = tested on: Human immunodeficiency virus 1; assay: Antiviral activity against HIV-1 protease inhibitor-resistant strain(CGP 61755 resistant)of the HI virus(Mutant: V32I,M46I,L63P,I84A); type: functional; how it was run: as §3

| ED50 [1] [nM] | ED90 [2] [nM] | SMILES | c30 [3] [µM] | c90 [4] [µM] | ED [5] [µM] | ED [6] [µM] | ED [7] [µM] | ED [8] [µM] | ED [9] [µM] | ED [10] [µM] | ED [11] [µM] | ED [12] [µM] |
| --- | --- | --- | --- | --- | --- | --- | --- | --- | --- | --- | --- | --- |
| 0.8 | 3 | COC(=O)N[C@H](C(=O)N[C@@H](Cc1ccccc1)[C@@H](O)CN(Cc1ccc(-c2nnn(C(C)(C)C)n2)cc1)NC(=O)[C@@H](NC(=O)OC)C(C)(C)C)C(C)(C)C | 4.2 | 4.6 |  |  |  |  |  |  |  |  |
| 2.6 | 10 | COC(=O)N[C@H](C(=O)NN(Cc1ccc(-c2ccccn2)cc1)C[C@H](O)[C@H](Cc1ccccc1)NC(=O)[C@@H](NC(=O)OC)C(C)(C)C)C(C)C | 15.3 | 13.3 |  |  |  |  |  |  |  |  |
| 2.7 | 30 | COC(=O)N[C@H](C(=O)N[C@@H](Cc1ccccc1)[C@@H](O)CN(CCC(C)C)NC(=O)[C@@H](NC(=O)OC)C(C)C)C(C)C | <0.2 | 0.4 |  |  |  |  |  |  |  |  |
| 1.9 | 10 | COC(=O)N[C@H](C(=O)NN(Cc1ccc(-c2cncs2)cc1)C[C@H](O)[C@H](Cc1ccccc1)NC(=O)[C@@H](NC(=O)OC)C(C)(C)C)C(C)C | 8.5 | 5.7 |  |  |  |  |  |  |  |  |
| 0.7 | 3 | COC(=O)N[C@H](C(=O)NN(Cc1ccc(-c2ccccc2)cc1)C[C@H](O)[C@H](Cc1ccccc1)NC(=O)[C@@H](NC(=O)OC)C(C)(C)C)C(C)C | 0.6 | 1.1 |  |  |  |  |  |  |  |  |
| 1.2 | 3 | CCOC(=O)N[C@H](C(=O)NN(Cc1ccc(-c2cncs2)cc1)C[C@H](O)[C@H](Cc1ccccc1)NC(=O)[C@@H](NC(=O)OC)C(C)(C)C)C(C)C | 1.4 | 1.4 |  |  |  |  |  |  |  |  |
| 1.5 | 3 | COC(=O)N[C@H](C(=O)N[C@@H](Cc1ccccc1)[C@@H](O)CN(Cc1ccc(-c2ccccc2)cc1)NC(=O)[C@@H](NC(=O)OC)C(C)(C)C)C(C)C | 6.3 | 5.4 |  |  |  |  |  |  |  |  |
| 1.6 | 10 | CCN(CC)c1ccc(CN(C[C@H](O)[C@H](Cc2ccccc2)NC(=O)[C@@H](NC(=O)OC)C(C)(C)C)NC(=O)[C@@H](NC(=O)OC)C(C)(C)C)cc1 | 11.8 | 7.6 |  |  |  |  |  |  |  |  |
| 55 | 1000 | CCOC(=O)N[C@H](C(=O)N[C@@H](Cc1ccccc1)[C@@H](O)CN(CC1CCCCC1)NC(=O)[C@@H](NC(=O)OCC)C(C)C)C(C)C | 6.7 | 7.8 |  |  |  |  |  |  |  |  |
| 0.8 | 3 | COC(=O)N[C@H](C(=O)N[C@@H](Cc1ccccc1)[C@@H](O)CN(Cc1ccc(-c2cncs2)cc1)NC(=O)[C@@H](NC(=O)OC)C(C)(C)C)C(C)(C)C | 12.6 | 9.9 |  |  |  |  |  |  |  |  |
| 2.1 | 10 | COC(=O)N[C@H](C(=O)N[C@@H](Cc1ccccc1)[C@@H](O)CN(Cc1ccc(-c2nccs2)cc1)NC(=O)[C@@H](NC(=O)OC)C(C)(C)C)C(C)C | 17.5 | 14.9 |  |  |  |  |  |  |  |  |
| 5.6 | 30 | COC(=O)N[C@H](C(=O)N[C@@H](Cc1ccccc1)[C@@H](O)CN(Cc1ccc(-c2cncs2)cc1)NC(=O)[C@@H](NC(=O)OC)C(C)C)C(C)C | 1.8 | 0.1 |  |  |  |  |  |  |  |  |
| 1.4 | 10 | COC(=O)N[C@H](C(=O)N[C@@H](Cc1ccccc1)[C@@H](O)CN(Cc1ccc(-c2cncs2)cc1)NC(=O)[C@@H](NC(=O)OC)C(C)(C)C)C(C)C | 8.5 | 4.4 |  |  |  |  |  |  |  |  |
| 7.4 | 30 | COC(=O)N[C@H](C(=O)N[C@@H](Cc1ccccc1)[C@@H](O)CN(Cc1ccc(-c2ccccn2)cc1)NC(=O)[C@@H](NC(=O)OC)C(C)C)C(C)C | 2.7 | 2.2 |  |  |  |  |  |  |  |  |
| 5.4 | 30 | CCOC(=O)N[C@H](C(=O)NN(Cc1ccc(-c2ccccn2)cc1)C[C@H](O)[C@H](Cc1ccccc1)NC(=O)[C@@H](NC(=O)OC)C(C)C)C(C)C | 0.5 | 0.2 |  |  |  |  |  |  |  |  |
| 2 | 10 | COC(=O)N[C@H](C(=O)N[C@@H](Cc1ccccc1)[C@@H](O)CN(Cc1ccc(-c2ccccn2)cc1)NC(=O)[C@@H](NC(=O)OC)C(C)(C)C)C(C)C | 13.8 | 12.7 |  |  |  |  |  |  |  |  |
| 2.8 | 10 | CCC(C)[C@H](NC(=O)OC)C(=O)N[C@@H](Cc1ccccc1)[C@@H](O)CN(Cc1ccc(-c2ccccn2)cc1)NC(=O)[C@@H](NC(=O)OC)C(C)C (stereo partly specified) | 0.4 | 0.3 |  |  |  |  |  |  |  |  |
| 1.8 | 10 | COC(=O)N[C@H](C(=O)N[C@@H](Cc1ccccc1)[C@@H](O)CN(Cc1ccc(-c2ccccc2)cc1)NC(=O)[C@@H](NC(=O)OC)C(C)C)C(C)C | <0.1 | 0.3 |  |  |  |  |  |  |  |  |

| SMILES | ED50 [1] [nM] | ED90 [2] [nM] | c30 [3] [µM] | c90 [4] [µM] | ED [5] [µM] | ED [6] [µM] | ED [7] [µM] | ED [8] [µM] | ED [9] [µM] | ED [10] [µM] | ED [11] [µM] | ED [12] [µM] |
| --- | --- | --- | --- | --- | --- | --- | --- | --- | --- | --- | --- | --- |
| COC(=O)N[C@H](C(=O)N[C@@H](Cc1ccccc1)[C@@H](O)CN(Cc1ccc(-c2ccccn2)cc1)NC(=O)[C@@H](NC(=O)OC)C(C)(C)C)C(C)(C)C [ATAZANAVIR] | 1.4 | 3 | 21.8 | 31.8 | 0.03 | 0.01 | 0.3 | 0.3 | 0.004 |  |  |  |
| COC(=O)N[C@H](C(=O)N[C@@H](Cc1ccccc1)[C@@H](O)CN(Cc1ccc(-c2nccs2)cc1)NC(=O)[C@@H](NC(=O)OC)C(C)(C)C)C(C)(C)C | 0.5 | 3 | 9.1 | 10.2 | 0.1 | 0.01 | 0.3 |  | 0.004 |  |  |  |
| COC(=O)N[C@H](C(=O)N[C@@H](Cc1ccccc1)[C@@H](O)CN(Cc1ccc(-c2ccccc2)cc1)NC(=O)[C@@H](NC(=O)OC)C(C)(C)C)C(C)(C)C | 0.7 | 3 | 5.5 | 4.9 |  | 0.01 |  |  | 0.01 | 0.1 | 0.3 | 0.9 |
| COC(=O)N[C@H](C(=O)N[C@@H](Cc1ccccc1)[C@@H](O)CN(Cc1ccc(-c2nnn(C)n2)cc1)NC(=O)[C@@H](NC(=O)OC)C(C)(C)C)C(C)(C)C | 0.8 | 10 | 20.3 | 14.7 | 0.1 | 0.01 | 0.9 |  | 0.01 |  |  |  |
